Target: Protein phosphatase methylesterase 1 (Homo sapiens) (UniProt Q9Y570)
Assay: in situ PME-1 block, PP2A methylation – HeLa cells, demethylated PP2A western blot, orthogonal assay for PME-1 inhibitor project, late-stage follow-up (AID 2363)
Details: demethylated PP2A western blot chemiluminescence, stronger effect = higher value
Method in brief: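 System: HeLa cells in culture with endogenous PME-1; Reagent: cellular PP2A as the PME-1 demethylation substrate; Compound dosing: 5 and 20 µM compound; Times: compound exposure of cells at 37 °C; Signal: SDS-PAGE immunoblot with HRP antibody against demethylated PP2A C-terminus, chemiluminescence; Read-out: % inhibition of PP2A demethylation.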

[1] = PP2A demethylation inhibition, at 20 µM

Chain of Protein phosphatase methylesterase 1 (Homo sapiens) (Q9Y570 whole entry, looked up): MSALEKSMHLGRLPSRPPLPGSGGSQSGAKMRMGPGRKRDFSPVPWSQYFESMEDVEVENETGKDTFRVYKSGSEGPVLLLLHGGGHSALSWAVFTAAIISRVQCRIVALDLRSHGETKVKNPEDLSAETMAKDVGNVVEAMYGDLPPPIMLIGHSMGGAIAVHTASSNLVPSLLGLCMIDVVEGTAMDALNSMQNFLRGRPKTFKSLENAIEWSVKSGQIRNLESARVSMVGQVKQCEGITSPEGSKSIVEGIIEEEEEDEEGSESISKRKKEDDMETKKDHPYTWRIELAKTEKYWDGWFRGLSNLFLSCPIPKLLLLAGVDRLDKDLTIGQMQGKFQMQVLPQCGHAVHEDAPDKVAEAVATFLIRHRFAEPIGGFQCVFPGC

inhibition [1] | inhibition (at 5 µM) | SMILES
95% | 60% | N#C/C(=C\c1cccn1S(=O)(=O)c1cccc(C#N)c1)S(=O)(=O)c1ccc(F)cc1
98% | 65% | N#C/C(=C\c1cccn1S(=O)(=O)c1cccc([N+](=O)[O-])c1)S(=O)(=O)c1ccc(F)cc1

Reference: PubChem BioAssay AID2363 (The Scripps Research Institute Molecular Screening Center, 2010)
